Drawing on ChEMBL document CHEMBL1149773, “Synthesis, determination of the lipophilicity, anticancer and antimicrobial properties of some fused 1,2,4-triazole derivatives” (Eur J Med Chem, 2008), this text covers logKw and viability for five compounds.

Each structure is given as a SMILES string.

The nature of data set [1]: Lipophilicity, log kw in acetonitrile aqueous system at pH 3.5. Type of data set: physicochemical. The procedure, abridged: (§1)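 RP-HPLC on an octadecyl silica column (150 × 4.6 mm, 5 µm) at 22 ± 1 °C, flow 1.0 mL min⁻¹, UV detection at 254 nm. Mobile phase was methanol, acetonitrile or dioxane with water and 0.01 M phosphate buffer pH 3.5 containing 0.05 M DEA. log k_W was extrapolated to pure water by regression.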

A short description of data set [2]: Antiproliferative activity against human RPMI cells assessed as cell viability at 50 uM by MTT assay. It is filed as functional. Particulars: read-out: Activity. Summed up:
(§2)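 Log-phase cells, kept in supplemented RPMI 1640 (HSF in DMEM/10% FBS) at 37 °C, 5% CO2, were exposed 24 h to 1, 50 or 100 µM compound from DMSO. They were washed, given 0.5 mg/mL MTT in HEPES buffer pH 7.4 for 45 min at 37 °C, and formazan was dissolved in DMSO and read at 570 nm. Values are % viability versus control from three independent measurements.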
For orientation: Tetrazolium dyes change colour on reduction, which living cells bring about.

A short description of data set [3]: Lipophilicity, log kw in dioxane aqueous system at pH 3.5. Particulars: buffer. Type of data set: physicochemical. Summed up: as §1
Data set [4] concerns HeLa. In words: Antiproliferative activity against human HeLa cells assessed as cell viability at 50 uM by MTT assay. It is filed as functional. Conditions: read-out: Activity. Summed up: as §2
Data set [5] in a line: Antiproliferative activity against human RPMI cells assessed as cell viability at 100 uM by MTT assay. It is filed as functional. Conditions: read-out: Activity. Summed up:
as §2

The nature of data set [6]: Antiproliferative activity against human RPMI cells assessed as cell viability at 1 uM by MTT assay. Type of data set: functional. Conditions: read-out: Activity. Summed up:
as §2

In data set [7] the test system is HeLa. Description: Antiproliferative activity against human HeLa cells assessed as cell viability at 100 uM by MTT assay. It is filed as functional. Particulars: read-out: Activity. The procedure, abridged:
as §2

Data set [8] can be described thus: Antiproliferative activity against human skin fibroblast assessed as cell viability at 1 uM by MTT assay. Type of data set: cell-based. Particulars: human skin fibroblasts, read-out: Activity. Summed up:
as §2

The nature of data set [9]: Antiproliferative activity against human skin fibroblast assessed as cell viability at 100 uM by MTT assay. Type of data set: cell-based. Particulars: human skin fibroblasts, read-out: Activity. Summed up:
(§3)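 MTT viability assay on primary human skin fibroblasts grown in DMEM with 10% FBS and penicillin/streptomycin. Compounds were dissolved in DMSO and given at 1, 50 or 100 µM for 24 h. Cells were washed in HEPES-buffered medium (pH 7.4) and then given MTT 0.5 mg mL⁻¹ for 45 min at 37 °C. Formazan was dissolved in DMSO and read at 570 nm. Viability is % of control; three independent measurements.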

Data set [10] deals with HeLa. In words: Antiproliferative activity against human HeLa cells assessed as cell viability at 1 uM by MTT assay. It is filed as functional. Particulars: read-out: Activity. The procedure, abridged:
as §2

The nature of data set [11]: Antiproliferative activity against human skin fibroblast assessed as cell viability at 50 uM by MTT assay. It is filed as cell-based. Particulars: human skin fibroblasts, read-out: Activity. Summed up: as §3
The nature of data set [12]: Lipophilicity, log kw in methanol aqueous system at pH 3.5. Type of data set: physicochemical. The procedure, abridged:
as §1

For the compound `c1ccc(OCc2nnc3n2CCN3c2ccccc2)cc1`, the results for the logKw in data set [1], in data set [3] and in data set [12] were 1.37, 1.78 and 1.62, respectively. Besides, the viability at 50 µM came out at 99% in [2], 71.1% in data set [4] and 87.6% in [11]. Also, the figures for the viability at 100 µM in data set [5], in [7] and in [9] were 101%, 70.3% and 83%, respectively. The viability at 1 µM came out at 104% in [6], 91.7% in [8] and 85.3% in [10].

Take `Cc1cc(Cl)ccc1OCc1nnc2n1CCN2c1ccc(Cl)cc1`: the logKw was 3.7 in data set [1], 3.87 in data set [3] and 4.61 in data set [12]. Also, the viability at 50 µM in data set [2] was determined as 32.4%; in data set [4], 71.8%; in [11] it was 74%. Besides, the viability at 100 µM in data set [5] was found to be 31.1%; in data set [7] it was 71%; in data set [9], 71%. Moreover, the viability at 1 µM in [6] is 46.4%; in data set [8], 79.5%; in data set [10] it was 92.1%.

With `Clc1ccc(N2CCn3cnnc32)cc1`, the values for the logKw in data set [1], in [3] and in data set [12] were 2.7, 1.89 and 2.19, respectively. The viability at 50 µM worked out at 96.9% in data set [2], 67.6% in data set [4] and 90.9% in data set [11]. Besides, the viability at 100 µM in data set [5] amounted to 87.5%; in data set [7], 68.4%; in data set [9], 90.7%. The viability at 1 µM in data set [6] was found to be 104%; in data set [8] it was 101%; in data set [10], 77.9%.

As for `COc1ccc(N2CCn3c(COc4ccc(Cl)cc4)nnc32)cc1`, the logKw is on record as 1.54 in data set [1], 1.52 in [3] and 1.88 in [12]. Also, the viability at 50 µM came out at 98.4% in [2], 72.1% in data set [4] and 67.1% in data set [11]. Further, the viability at 100 µM in [5] turned out to be 94.9%; in [7] it was 68.9%; in [9], 64.6%. In addition, the viability at 1 µM was determined as 99.7% in data set [6], 80.3% in data set [8] and 81.5% in [10].

As for `COc1ccc(N2CCn3cnnc32)cc1`, the logKw in data set [1] came out at 1.56; in data set [3] it was 1.22; in data set [12], 1.87. The viability at 50 µM in data set [2] was 96.5%; in data set [4], 91.7%; in [11], 95.2%. For the same compound, the viability at 100 µM in data set [5] amounted to 91.3%; in data set [7], 80.6%; in data set [9], 89.3%. For the same compound, the viability at 1 µM was 102% in data set [6], 105% in data set [8] and 93% in data set [10].
